ChEMBL document CHEMBL1150145, “Antioxidative and cytotoxic compounds extracted from the sap of Rhus succedanea” (J Nat Prod, 2002)
≈ marks a conversion by molar mass, not a printed value. Calls of active or inactive are those of the source. No cut-off for these calls is given here.

Experiments:
[1] = Antioxidant activity assessed as inhibition of peroxide formation using iron/ascorbate system; format: functional
How it was run: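 Linoleic acid (100 mg) emulsified with Tween 20 in 50 mM Tris pH 7.4. Emulsion mixed with iron/ascorbate (30 µM FeCl3, 200 µM ascorbic acid, made daily) and methanolic compound, giving ca. 0, 1, 4, 10 ppm final. Tubes held on ice, then 37 °C for 5 and 30 min. Conjugated diene hydroperoxide read at 234 nm after MeOH dilution. BHT 2000 ppm control. Triplicates.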

HCT-116 = assay: Cytotoxicity against human HCT116 cells after 72 hrs by acid phosphatase assay; format: functional, cell-based; settings: HCT-116, 72 h
How it was run: (§1)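 Cells grown in DMEM with 10% FCS, penicillin and streptomycin at 37 °C, 5% CO2. Seeded at 2000 cells/well in 96-well plates and exposed to compound or left untreated for 72 h.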

HeLa = assay: Cytotoxicity against human HeLa cells after 72 hrs by acid phosphatase assay; format: functional, cell-based; how it was run: as §1
LoVo = assay: Cytotoxicity against human LoVo cells after 72 hrs by acid phosphatase assay; format: functional, cell-based; how it was run: as §1
Huh-7 = assay: Cytotoxicity against human HuH7 cells after 72 hrs by acid phosphatase assay; format: functional, cell-based; settings: Huh-7, 72 h; how it was run: as §1
C6 = assay: Cytotoxicity against rat C6 cells after 72 hrs by acid phosphatase assay; format: functional, cell-based; settings: C6, 72 h; how it was run: as §1

| SMILES | Activity [1] | IC50 (HCT-116) [µg/mL] | IC50 (HeLa) [µg/mL] | IC50 (LoVo) [µg/mL] | IC50 (Huh-7) [µg/mL] | IC50 (C6) [µg/mL] |
| --- | --- | --- | --- | --- | --- | --- |
| CCC/C=C/C/C=C\CCCCCCCCCc1cc(O)ccc1O | Active | 3.5 (≈ 10.2 µM) | 4.6 (≈ 13.4 µM) | 5.6 (≈ 16.3 µM) | 6 (≈ 17.4 µM) | 1 (≈ 2.9 µM) |
| CCCCCC/C=C\CCCCCCCCCc1cc(O)ccc1O | Active | 3.4 (≈ 9.81 µM) | 4.7 (≈ 13.6 µM) | 2.9 (≈ 8.37 µM) | 6.4 (≈ 18.5 µM) | 1.1 (≈ 3.17 µM) |
| C/C=C/C=C/C/C=C\CCCCCCCCCc1cc(O)ccc1O | Active | 2 (≈ 5.84 µM) | 2.8 (≈ 8.17 µM) | 4.5 (≈ 13.1 µM) | 3.9 (≈ 11.4 µM) | 0.9 (≈ 2.63 µM) |
